In ChEMBL document CHEMBL1121627, “Structure--activity relationships in a series of novel 3,4-dihydro-4-oxopyrimido[4,5-b]quinoline-2-carboxylic acid antiallergy agents” (1980):
The source made the active and inactive calls.

How the values were obtained:
Rattus norvegicus [1] = assay: Antiallergic activity against reagin induced passive cutaneous anaphylaxis reaction in rats upon peroral administration.; assay type: functional; details: po
Outline: (§1)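 Rat passive cutaneous anaphylaxis. Just before challenge, controls for antihistamine, antiserotonin or nonspecific blockade are given intradermally: 60 µg histamine dihydrochloride and 0.5 µg serotonin-creatinine sulfate. Challenge is iv, 5 mg egg albumin with 2.5 mg Evan's Blue, given immediately after iv drug or 5 min after oral drug. Site scores are summed per group of 5 or 7 and expressed as % inhibition versus control. ED50 is taken from a by-eye dose-response curve, or from least-squares regression when n is larger.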

Rattus norvegicus [2] = assay: Antiallergic activity against reagin induced passive cutaneous anaphylaxis reaction in rats upon intravenous administration.; assay type: functional; outline: as §1
Rattus norvegicus [3] = assay: The compound was evaluated for antiallergic activity against reagin induced passive cutaneous anaphylaxis reaction in rats upon peroral administration; at this dose the compound tested was found inactive; assay type: functional; details: po; outline: as §1
Rattus norvegicus [4] = assay: The compound was evaluated for antiallergic activity against reagin induced passive cutaneous anaphylaxis reaction in rats upon peroral administration, pH dependent, more active when administered in solution of pH>/=10; assay type: functional; details: po; outline: as §1
Rattus norvegicus [5] = assay: The compound was evaluated for antiallergic activity against reagin induced passive cutaneous anaphylaxis reaction in rats upon peroral administration; highest dose at which the compound was tested and found inactive; assay type: functional; details: po; outline: as §1
Rattus norvegicus [6] = assay: The compound was evaluated for antiallergic activity against reagin induced passive cutaneous anaphylaxis reaction in rats upon peroral administration, the dose at which the compound was tested and found inactive; assay type: functional; details: po; outline: as §1
Rattus norvegicus [7] = assay: The compound was evaluated for antiallergic activity against reagin induced passive cutaneous anaphylaxis reaction in rats upon peroral administration. at this dose the compound tested was found inactive; assay type: functional; details: po; outline: as §1
Rattus norvegicus [8] = assay: Inhibition of plasma histamine release induced by antigen challenge in rats assively sensitized with homologus antisera at an iv dose of 0.1 mg/kg; assay type: functional
Cavia porcellus = assay: Bronchoconstrictive effect of histamine aerosol in conscious guinea pigs at an iv dose of 30 mg/kg; Bronchoconstrictive effect is unaltered; assay type: functional, organism-based; parameters: dose 30 mg/kg
Rattus norvegicus [9] = assay: The compound was evaluated for antiallergic activity against reagin induced passive cutaneous anaphylaxis reaction in rats upon peroral administration, at this dose the compound tested was found inactive, and is highly active at the same dose if ad ministered in solution of pH >/=10; assay type: functional; details: po; outline: as §1

| SMILES | ED50 (Rattus norvegicus [1]) | ED50 (Rattus norvegicus [2]) | also measured |
| --- | --- | --- | --- |
| CCOC(=O)c1nc(O)c2cc3cc(OCC)c(OCC)cc3nc2n1 | 1 mg/kg | 0.01 mg/kg |  |
| CCOC(=O)c1nc(O)c2cc3cc(OCC)c(OCc4ccccc4)cc3nc2n1 |  | 0.9 mg/kg | ED50 (Rattus norvegicus [3]): > 30 mg/kg |
| O=C(O)c1nc2nc3ccccc3cc2c(=O)[nH]1 | 25 mg/kg | 0.2 mg/kg |  |
| CCOC(=O)c1nc(O)c2cc3c(Cl)cccc3nc2n1 | 30 mg/kg | 0.2 mg/kg |  |
| CCCCOC(=O)c1nc(O)c2cc3cc(OC)c(OC)cc3nc2n1 | 10 mg/kg | 0.003 mg/kg |  |
| CCCCOC(=O)c1nc(O)c2cc3cc(O)c(OC)cc3nc2n1 |  | 0.008 mg/kg | ED50 (Rattus norvegicus [4]): 10 mg/kg |
| CCOC(=O)c1nc(O)c2cc3cc(Cl)ccc3nc2n1 | 30 mg/kg | 0.4 mg/kg |  |
| CCNC(=O)c1nc(O)c2cc3cc(OC)c(OC)cc3nc2n1 |  | 3 mg/kg |  |
| CCCCOC(=O)c1nc(O)c2cc3ccccc3nc2n1 | 30 mg/kg | 0.06 mg/kg |  |
| COc1cc2cc3c(O)nc(C)nc3nc2cc1OC | 1 mg/kg | 0.4 mg/kg |  |
| CCOC(=O)c1nc(O)c2c(-c3ccccc3)c3ccccc3nc2n1 | 10 mg/kg | 0.3 mg/kg |  |
| CCOC(=O)c1nc(O)c2cc3ccc(OC)cc3nc2n1 | 10 mg/kg | 0.8 mg/kg |  |
| CCOC(=O)c1nc(O)c2cc3cc(OC(C)=O)c(OC)cc3nc2n1 |  | 0.007 mg/kg | ED50 (Rattus norvegicus [4]): 10 mg/kg |
| CCOC(=O)c1nc(O)c2cc3cc(OCc4ccccc4)c(OC)cc3nc2n1 |  | 3 mg/kg | ED50 (Rattus norvegicus [3]): > 10 mg/kg |
| CCOC(=O)c1nc(O)c2cc3cc(OC)cc(OC)c3nc2n1 | 30 mg/kg | 0.5 mg/kg |  |
| CCOC(=O)c1nc(O)c2cc3cc([S+](C)[O-])ccc3nc2n1 (centres undefined) | 30 mg/kg | 0.2 mg/kg |  |
| CCc1nc(O)c2cc3cc(OC)c(OC)cc3nc2n1 |  | 3 mg/kg | ED50 (Rattus norvegicus [5]): > 60 mg/kg |
| CCOC(=O)c1nc(O)c2cc3cc4c(cc3nc2n1)OCO4 | 30 mg/kg | 0.5 mg/kg |  |
| COc1cc2cc3c(O)nc(C(C)=O)nc3nc2cc1OC |  | 2 mg/kg | ED50 (Rattus norvegicus [5]): > 10 mg/kg |

| SMILES | ED50 (Rattus norvegicus [1]) | ED50 (Rattus norvegicus [2]) | also measured |
| --- | --- | --- | --- |
| CCOC(=O)c1nc(O)c2cc3cc(OCc4ccccc4)ccc3nc2n1 | 10 mg/kg | 0.9 mg/kg |  |
| COc1cc2cc3c(O)nc(-c4ccccc4)nc3nc2cc1OC |  | 3 mg/kg |  |
| CCOC(=O)c1nc2nc3cc(OC)c(OC)cc3cc2c(=O)n1C |  | 0.8 mg/kg | ED50 (Rattus norvegicus [6]): > 30 mg/kg |
| CCOC(=O)c1nc(O)c2cc3cc(SC)ccc3nc2n1 | 8 mg/kg | 0.1 mg/kg |  |
| O=C([O-])c1cc(=O)c2c(OCC(O)COc3cccc4oc(C(=O)[O-])cc(=O)c34)cccc2o1.[Na+].[Na+] [CROMOLYN SODIUM] |  | 0.8 mg/kg | ED50 (Rattus norvegicus [6]): > 300 mg/kg |
| CCOC(=O)c1nc(O)c2cc3cc(OC)c(OCc4ccccc4)cc3nc2n1 |  | 0.8 mg/kg | ED50 (Rattus norvegicus [7]): > 30 mg/kg |
| CCOC(=O)CCCn1c(C(=O)OCC)nc2nc3cc(OC)c(OC)cc3cc2c1=O |  | 0.1 mg/kg | ED50 (Rattus norvegicus [6]): > 10 mg/kg |
| COc1cc2cc3c(O)nc(C(N)=O)nc3nc2cc1OC | 30 mg/kg | 3 mg/kg |  |
| CCOC(=O)c1nc(O)c2cc3ccc(OC)c(OC)c3nc2n1 | 60 mg/kg | 0.2 mg/kg |  |
| COc1cc2cc3c(=O)[nH]c(=O)[nH]c3nc2cc1OC |  | 3 mg/kg |  |
| CCNC(=O)c1nc(O)c2cc3ccccc3nc2n1 |  | 3 mg/kg |  |
| CCOC(=O)c1nc(O)c2cc3cc(O)ccc3nc2n1 |  | 0.7 mg/kg | ED50 (Rattus norvegicus [4]): 10 mg/kg |
| COc1cc2cc3c(O)nc(C(=O)NO)nc3nc2cc1OC |  | < 3 mg/kg | ED50 (Rattus norvegicus [5]): > 60 mg/kg |
| CCOC(=O)c1nc(O)c2cc3c(OC)ccc(OC)c3nc2n1 | 30 mg/kg | 0.6 mg/kg |  |
| CCOC(=O)c1nc(=O)c2cc3cc(OC)c(OC)cc3nc2[nH]1 [PIROLATE] | 1 mg/kg | 0.007 mg/kg | inhibition in vivo at 0.1 mg/kg (Rattus norvegicus [8]): 92%; Activity (Cavia porcellus): inactive |
| O=C(O)c1nc(O)c2cc3cc(O)ccc3nc2n1 |  | 0.01 mg/kg | ED50 (Rattus norvegicus [9]): > 10 mg/kg |
| COc1cc2nc3nc(C(=O)O)nc(O)c3cc2cc1O |  | < 0.01 mg/kg | ED50 (Rattus norvegicus [9]): > 3 mg/kg |
| COc1cc2cc3c(O)nc(C(=O)OCCO)nc3nc2cc1OC | 10 mg/kg | < 0.03 mg/kg |  |
| CCOC(=O)c1nc(O)c2cc3ccc(F)cc3nc2n1 | 30 mg/kg | 0.3 mg/kg |  |

| SMILES | ED50 (Rattus norvegicus [1]) | ED50 (Rattus norvegicus [2]) | also measured |
| --- | --- | --- | --- |
| NC(=O)c1nc(O)c2cc3ccccc3nc2n1 | 60 mg/kg | 1.3 mg/kg |  |
| CCOC(=O)c1nc(O)c2cc3ccccc3nc2n1 | 3 mg/kg | 0.1 mg/kg |  |
| CCOC(=O)c1nc(O)c2cc3cc(F)ccc3nc2n1 | 30 mg/kg | 0.3 mg/kg |  |
| CCOC(=O)Cn1c(C(=O)OCC)nc2nc3cc(OC)c(OC)cc3cc2c1=O |  | 3 mg/kg |  |
| CCOC(=O)c1nc(O)c2cc3cc4c(cc3nc2n1)OCCO4 |  | 1 mg/kg |  |
| CCCCOc1cc2nc3nc(C(=O)OCC)nc(O)c3cc2cc1OCC | 5 mg/kg | 0.3 mg/kg |  |
| CCOC(=O)c1nc(O)c2cc3cc(Sc4ccc(OC)cc4)ccc3nc2n1 | 30 mg/kg | 3 mg/kg |  |
| COc1cc2cc3c(O)nc(C(F)(F)F)nc3nc2cc1OC |  | > 10 mg/kg |  |
| CCOC(=O)c1nc(O)c2cc3cc(O)c(OC)cc3nc2n1 |  | 0.001 mg/kg | ED50 (Rattus norvegicus [9]): > 10 mg/kg |
| CCOC(=O)c1nc(O)c2cc3cc(OC)c(OCC)cc3nc2n1 | 2 mg/kg | 0.007 mg/kg |  |
| CCOC(=O)CNC(=O)c1nc(O)c2cc3cc(OC)c(OC)cc3nc2n1 |  | 6 mg/kg |  |
| CCOC(=O)c1nc(O)c2cc3cc(OCC)c(OC)cc3nc2n1 | 0.3 mg/kg | 0.002 mg/kg |  |
| CCOC(=O)c1nc(O)c2cc3cc(OC)c(O)cc3nc2n1 |  | 1 mg/kg | ED50 (Rattus norvegicus [9]): > 3 mg/kg |
| CNC(=O)c1nc(O)c2cc3cc(OC)c(OC)cc3nc2n1 |  | 3 mg/kg |  |
| COc1cc2cc3c(O)nc(C(=O)[O-])nc3nc2cc1OC.[Na+] | 10 mg/kg | 0.005 mg/kg |  |
| COc1cc2cc3c(O)ncnc3nc2cc1OC |  | 3 mg/kg |  |
| CCOC(=O)c1nc(O)c2cc3cc(OC)ccc3nc2n1 | 20 mg/kg | 0.03 mg/kg |  |
| CCOC(=O)c1nc(O)c2cc3cc(OC)c(OC)c(OC)c3nc2n1 | 10 mg/kg | 0.8 mg/kg |  |
